PAX8 reporter: inhibitors of PAX8 transcriptional activity in RMG-I cells. RMG-I TPO-luciferase reporter, SteadyGlo, 24 h. inhibition, % at 12.6 µM. 1.2% of 360,000 active;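 active = mean replicate inhibition at least 60% with every replicate also reaching 60%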;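 also: luciferase light reporting Pax8 driven TPO promoter activity; plate controls were median of neutral control wells for no effect and mitoxantrone controls for full effect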
FGF22 binding: shifts melting point of recombinant human FGF22; Q9HCT0; recombinant FGF22 thermal shift, SYPRO orange fluorescence; percent of sucrose octasulfate shift, DMSO zero; activity (Tm shift, normalised), % at 9.99 µM; 1.5% of 340,000 active; AID 651658;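 active = mean Tm shift, scaled 0 neutral to 100 positive control, at about 1.3% or above, every replicate too, limit read from the data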
Target sequence (Q9HCT0 whole entry, looked up): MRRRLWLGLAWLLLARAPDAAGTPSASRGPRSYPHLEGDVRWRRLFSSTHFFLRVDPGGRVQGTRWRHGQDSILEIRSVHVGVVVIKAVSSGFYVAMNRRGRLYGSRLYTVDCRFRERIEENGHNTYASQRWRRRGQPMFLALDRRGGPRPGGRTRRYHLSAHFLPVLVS
EWS-Fli block: EWS/Fli transcriptional activity inhibition; 0.67% of 350,000 active; inhibition, % at 12.6 µM; A673 NR0B1-luciferase reporter, viability-normalised;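 active = mean inhibition of at least 50% after viability correction, with every replicate also passing that limit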;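 also: firefly luciferase signal divided by Alamar Blue viability fluorescence both relative to DMSO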
PGC1a acetyl inh: PGC1a acetylation modulation, inhibitor mode; AID 651687; 0.17% of 350,000 active; U2OS PGC1a acetylation, AlphaScreen anti-acetyl-lysine; with virally co-expressed GCN5 acetyltransferase; inhibition, % at 15.6 µM;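 active = every replicate shows inhibition of at least 40%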;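 also: 0% = neutral control wells and 100% = positive control wells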
FN deposition inh: fibronectin deposition inhibition | inhibition, % at 12.6 µM | AH1F fibroblasts, Alexa488-fibronectin deposition fluorescence, overnight | 0.086% of 350,000 active;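 active = mean inhibition across replicates of 30% or more, regardless of how many single replicates reach that level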;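 also: positive control wells lacked labelled fibronectin entirely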
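Measured by – fluorescence 485/525 nm · System – AH1F fibroblast monolayer, labelled fibronectin deposition · Amount – 10000 cells per well · Buffer or medium – serum-reduced DMEM (2% serum) · Doses – single dose, pinned · Also added – fluorescent fibronectin at 24 nM final · Schedule – 1 h cell attachment, overnight exposure to compound and label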
Env fusion inh: inhibitors of HIV Env-mediated cell fusion | HeLa-JRFL Env/CEM21 cell fusion, luciferase | inhibition, % at 12.3 µM | 1.1% of 360,000 active | AID 651610;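 active = mean replicate inhibition score of at least 50 and every replicate individually at or above 50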;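 also: 0% = plate neutral controls and 100% = maraviroc near 300 nM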
An asterisk follows results filed as active; x = no result given; [ ] = another dose, or the depositor's remark. The list is not random: actives were taken first. Their share in the collection is about 3.1%.

SMILES	PAX8 reporter	FGF22 binding	EWS-Fli block	PGC1a acetyl inh	FN deposition inh	Env fusion inh
C[C@H](CO)N1C[C@H](C)[C@@H](CN(C)C(=O)Nc2cccc3ccccc23)Oc2c(NS(=O)(=O)c3ccc(F)cc3)cccc2C1=O	x	0	-23	2	6	x
C[C@H](CO)N1C[C@H](C)[C@@H](CN(C)C(=O)Nc2ccc(F)cc2)OCc2ccccc2-c2c(n(C)c3ccccc23)C1=O	100*	0	7	-1	-11	58*[16.7 µM]
CN(C(=O)C1CCN(S(=O)(=O)c2ccccc2[N+](=O)[O-])CC1)C1CCCCC1	16	44*	-1	9	4	-10
CCCn1c(N)c(N(CCOC)C(=O)c2ccc(-c3ccccc3)cc2)c(=O)[nH]c1=O	-16	0	-5	-2	4	x
CC(C)Cn1c(N)c(C(=O)COC(=O)c2ccc(O)cc2)c(=O)n(C)c1=O	10	0	2	x	1	14
Cc1cc(Nc2cccc(Br)c2)c2ccccc2n1	1	0	11	-18	2	66*
C[C@H](CO)N1C[C@H](C)[C@H](CN(C)Cc2ccc(-c3ccccc3)cc2)Oc2c(NS(=O)(=O)c3ccc(F)cc3)cccc2C1=O	65*	0	23	1	11	5[16.7 µM]
O=C(Nc1cccc(F)c1)N1C[C@@H]2N[C@H](C1)C2c1ccc(-c2cncnc2)cc1 (stereo partly specified)	9	0	23	10	-18	x
CN1CCN(c2ccc([N+](=O)[O-])cc2C(=O)c2ccc(Br)cc2)CC1	28	x	x	0	3	67
CCCN1CCN(C(=O)c2ccc3nc(CC)c(CC)nc3c2)CC1	-4	0	-9	2	-2	-10
O=[N+]([O-])c1ccc(C[n+]2cccc3c4ccccc4ccc32)cc1	52	43*	38	x	4	3
CC1CCCCN1C(=O)CCNC(=O)Cn1cnc2ccccc2c1=O (stereo unspecified)	-4	0	2	23	-2	-3
Cc1ccc(Nc2nc3ccccc3nc2-n2nc(C)cc2C)cc1	6	0	-14	-5	3	6
CO[C@@H]1CN(C)C(=O)c2ccc(NC(=O)NC(C)C)cc2OC[C@@H](C)N(Cc2ccc(-c3ccccn3)cc2)C[C@@H]1C	-5	0	-14	2	-4	x
C[C@@H]1CN([C@@H](C)CO)C(=O)c2cc(NC(=O)Nc3ccc(F)cc3)ccc2O[C@@H](C)CCCCO[C@@H]1CN(C)S(=O)(=O)c1ccccc1	-13	0	4	-2	x	-8[16.7 µM]
CCCN(C)C[C@H]1Oc2ncc(C#CCC(C)C)cc2C(=O)N([C@H](C)CO)C[C@@H]1C	-3	0	-12	-23	10	15[16.7 µM]
COc1ccc(-n2c(-c3ccc(Br)cc3)c[n+]3c2CCc2ccccc2-3)cc1	79*	0	11	x	-2	9
C[C@@H]1CN([C@@H](C)CO)C(=O)c2cc(NC(=O)Nc3ccc4c(c3)OCO4)ccc2O[C@@H](C)CCCCO[C@@H]1CN(C)Cc1ccc(C(F)(F)F)cc1	27	-1	-4	-7	x	23[16.7 µM]
O=C1COc2ccc(C(=O)COC(=O)CNC(=O)c3ccco3)cc2N1	8	43*	4	x	-11	-6
COc1cc2c(cc1OC)C(=O)N1[C@H]3c4cc(Cl)ccc4OC[C@@H]3[C@H](c3ccccc3)[C@]1(C)C(=O)N2	26	0	56*	2	-1	99*
CC1=CC(C)(C)N(C(=O)CCl)c2ccccc21	18	43	7	x	-10	6
CC(C)C(=O)N1CCN(c2ccc(NC(=O)c3ccc([N+](=O)[O-])o3)cc2)CC1	97*	0	35	x	4	-387
COc1ccc(CN(C)C[C@H]2OCCCC[C@@H](C)Oc3ccc(NC(=O)NC4CCCCC4)cc3C(=O)N([C@H](C)CO)C[C@H]2C)cc1	x	0	2	-14	-7	20[16.7 µM]
C[C@@H]1CN([C@@H](C)CO)C(=O)c2cc(NC(=O)C3CC3)ccc2O[C@@H]1CN(C)S(C)(=O)=O	-8	x	3	-14	x	8[16.7 µM]
O=C(Nc1cccc(-c2ccc(N3CCCCC3)nn2)c1)C(F)(F)F	95*	0	x	4	8	68*
Cc1ccc(S(=O)(=O)N(C)c2ccc(C)c([N+](=O)[O-])c2)cc1	7	43*	-3	-32	-5	-1
COc1ccc(CC(=O)N2N=C(c3ccncc3)CC2(O)C(F)(F)F)cc1 (stereo unspecified)	31	0	53*	x	-10	-9

Screens: PubChem BioAssay, Broad Institute
